Measurements collected from several papers.
Lines come from different studies, so protocols differ.

| Structure (SMILES) | system | setting | measurement | result |
| --- | --- | --- | --- | --- |
| CCc1cc(OC)c2nccc(N3CCc4c(cc(Cn5ccnc5)cc4-c4cn(C)nc4C(F)(F)F)C3=O)c2c1 | male CD-1 mouse, plasma | intravenous, 3 mg/kg | AUC(0-inf) | 3.33 µg·h/mL |
| CC(C)(C)c1ccc(O)c(CN(Cc2cc(C(C)(C)C)ccc2O)C2CCC(NC(N)=O)CC2)c1 (stereo not drawn) | male C57BL/6 mouse, plasma | oral, 10 mg/kg, single dose | AUC(0-inf) | 6.62 µg·h/mL |
| Cc1nc(-c2cnc(NC(C)C)n(C)c2=O)ccc1Oc1ccnc(-c2cnn(C)c2)c1 | female mouse, plasma | oral, 30 mg/kg, single dose | AUC(0-inf) | 285 µg·h/mL |
| Cc1noc([C@H](Cc2c[nH]cn2)NC(=O)CN(CCCc2ccccc2)CC(=O)O)n1 | male C57BL/6 mouse, plasma | intraperitoneal, 30 mg/kg | AUC | 1.9 µg·h/mL |
| Cc1ccc2cncc(N3CCc4c(cc(Cn5ccnc5)cc4-c4cn(C)nc4C(F)(F)F)C3=O)c2c1 | male CD-1 mouse, plasma | oral, 50 mg/kg | AUC(0-inf) | 36.3 µg·h/mL |
| CNC(=O)[C@H](Cc1c[nH]cn1)NC(=O)CN(CCCc1ccccc1)CC(=O)O | male C57BL/6 mouse, plasma | intraperitoneal, 30 mg/kg | AUC | 3.6 µg·h/mL |
| CC[C@H](C)[C@@H]1NC(=O)[C@@](C)(NC(=O)[C@H](CCCNC(=N)N)NC(=O)[C@H](CC(C)C)NC(=O)[C@@H](NC(=O)[C@H](CCC(N)=O)NC(=O)[C@H](CC(C)C)NC(C)=O)[C@@H](C)O)CCCC=CCCC[C@@](C)(C(=O)N[C@@H](CC(C)C)C(=O)N[C@@H](Cc2ccc3ccccc3c2)C(N)=O)NC(=O)[C@H](CCCNC(=N)N)NC(=O)[C@H](CCC(N)=O)NC1=O | male BALB/c mouse, plasma | intravenous, 5 mg/kg | AUC | 76 µM·h |
| NC[C@@H]1O[C@H](O[C@H]2[C@@H](O)[C@H](O[C@@H]3[C@@H](O)[C@H](N)C[C@H](N)[C@H]3O[C@H]3O[C@H](CO)[C@@H](O)[C@H](O)[C@H]3N)O[C@@H]2CO)[C@H](N)[C@@H](O)[C@@H]1O | male BALB/c mouse, plasma | oral, 500 mg/kg | AUC | 3.4 µg·h/mL |
| CC(C)(O)c1cn(-c2ccc(-c3cccc(S(C)(=O)=O)c3)cc2)c(C(C)(C)c2ccccc2Cl)n1 | male C57BL/6 mouse, serum | oral, 10 mg/kg | AUC | 57 µM·h |
| OC[C@H]1O[C@@H](c2ccc(Cl)c(Cc3ccc(O[C@H]4CCOC4)cc3)c2)[C@H](O)[C@@H](O)[C@@H]1O | CD-1 mouse, plasma | intravenous, 5 mg/kg | AUC | 1.45 µg·h/mL |
| CC(C)(O)c1cn(-c2ccc(-c3ccc(CO)c(S(C)(=O)=O)c3)cc2)c(Cc2ccccc2Cl)n1 | male C57BL/6 mouse, serum | oral, 10 mg/kg | AUC | 13 µM·h |
| CCN1CCN(Cc2cc(NC(=O)c3ccc(C)c(-c4ccc5nc(NC(=O)C6CC6)cn5n4)c3)cc(C(F)(F)F)c2)CC1 | Swiss mouse, plasma | intraperitoneal, 3 mg/kg | AUC | 1.07 µg·h/mL |
